Bioassay records (PubChem)
M5 antag: blocks acetylcholine activation of human M5 receptor; inhibition, % at 3 µM; CHO-hM5 cells, Fluo-8 calcium fluorescence, ACh EC80; actives 0.59% (n = 360,000); P08912; AID 624040;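 active = inhibition above a per-plate cutoff, the mean of that plate's test compounds plus 3 SD, cut at about 27% in these data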
Target sequence (P08912 whole entry, looked up): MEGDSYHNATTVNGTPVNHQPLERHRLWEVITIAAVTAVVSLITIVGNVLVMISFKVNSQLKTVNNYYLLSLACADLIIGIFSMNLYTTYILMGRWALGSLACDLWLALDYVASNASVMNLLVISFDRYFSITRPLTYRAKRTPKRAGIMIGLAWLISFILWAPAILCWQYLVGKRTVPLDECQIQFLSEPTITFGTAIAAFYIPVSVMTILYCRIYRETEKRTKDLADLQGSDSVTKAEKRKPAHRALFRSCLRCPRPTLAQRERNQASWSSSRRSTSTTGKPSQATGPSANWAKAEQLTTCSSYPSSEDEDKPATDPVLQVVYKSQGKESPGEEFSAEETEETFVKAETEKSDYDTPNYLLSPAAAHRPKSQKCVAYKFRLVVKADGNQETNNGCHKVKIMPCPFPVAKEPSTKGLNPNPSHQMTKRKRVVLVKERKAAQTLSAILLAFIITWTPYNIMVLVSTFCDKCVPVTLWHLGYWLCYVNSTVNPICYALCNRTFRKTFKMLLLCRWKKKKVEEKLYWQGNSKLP
CHRM5 agonist: CHRM5 agonism in calcium assay; P08912; CHO-K1 hM5 cells, Fluo-8 calcium fluorescence; 0% DMSO wells, 100% maximal acetylcholine response; activation, % at 3 µM; actives 0.19% (n = 360,000);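 active = activation above the run's mean over test compounds plus 3 SD, cut at about 23% in these data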;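 note: signal is peak over basal fluorescence ratio across the kinetic read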
M4 antag: CHRM4 antagonism in calcium assay; actives 0.73% (n = 360,000); CHO-hM4 cells, ACh EC80, Fluo-8 calcium fluorescence; inhibition, % at 3 µM; P08173;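 active = inhibition above its plate's cutoff, the mean inhibition of sample wells plus 3 SD, cut at about 27% in these data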
M4 PAM: positive allosteric modulators of human muscarinic M4 receptor; P08173; actives 0.4% (n = 360,000); activation, % at 3 µM; CHO-K1 hM4/Gqi5, Fluo-8 calcium fluorescence, ACh EC20; 0% = ACh EC20, 100% = maximal ACh; AID 624126;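 active = activation above its plate's cutoff, the mean activation of sample wells plus 3 SD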
M5 PAM: CHRM5 positive allosteric modulation | activation, % at 3 µM | CHO-K1 hM5, Fluo-8 calcium, ACh EC20 PAM; 0% = ACh EC20, 100% = ACh EC100 | P08912 | actives 0.3% (n = 360,000);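 active = activation above the run cutoff, the mean activation of all test compounds plus 3 SD, cut at about 18% in these data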
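System: CHO-K1 hM5 cells. Reagent: acetylcholine, EC20 level. Compound dosing: single dose, 3 µM nominal final test concentration. Timing: Post-acetylcholine fluorescence recording 140 s. Detection: Fluo-8 calcium fluorescence. Read-out: % activation, ACh-normalized. Benchmarks: ACh EC20 and EC100 wells. Repeats: singlicate, one well per test compound.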
CHRM4 agonist: agonists of human muscarinic M4 receptor (CHRM4); CHO-K1 hM4/Gqi5, Fluo-8 calcium fluorescence; vehicle 0%, full acetylcholine response 100%; activation, % at 3 µM; actives 0.14% (n = 360,000); AID 624127;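 active = activation above the run mean over all test wells plus 3 SD, cut at about 32% in these data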;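 note: peak over basal fluorescence ratio per well then scaled between controls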
Hits are given with their value; 0 = inactive; - = no result shown; ! = not confirmed by another sample. The list is not random: actives were taken first. Their share in the collection is about 1.9%.

SMILES	M5 antag	CHRM5 agonist	M4 antag	M4 PAM	M5 PAM	CHRM4 agonist
CCOC(=O)CC1c2ccccc2-n2nncc2CN1CC1CCCCC1 (stereo not drawn)	0	0	0	0	0	0
C[N+]1(C)[C@@H]2CC[C@H]1CC(OC(=O)[C@@H](CO)c1ccccc1)C2 (stereo partly drawn)	99.0	0	99.1	0	0	0
CCOC(=O)c1ccccc1C(=O)OCC	0	0	0	0	0	0
O=c1[nH]c2ccccc2n1C1CCN(Cc2ccc(-c3[nH]c4cc5ncnc5cc4nc3-c3ccccc3)cc2)CC1	0	67	0	0	0	0
CCC1(C)OC(c2ccccc2)=C/C(=C/C=C2C(=O)NC(=O)NC2=O)O1 (stereo not drawn)	0	61.4	0	0	0	0
COC(=O)C1=C(c2c(C)noc2C)C[C@@H]2CC[C@H]1N2C(=O)NCCO	0	0	0	0	0	0
Cc1cc(C(=O)OCC(=O)Nc2ccc(F)cc2)c(C)n1C1CC1	0	0	0	0	0	0
Fc1ccccc1CN1Cc2ccccc2-n2nncc2C1	0	0	0	0	0	0
CC(=O)Nc1ccccc1OP1(=O)COc2ccccc2OC1	0	0	0	0	0	0
CCc1nc2ccccc2c(=O)n1-c1ccccc1OC	0	0	0	0	0	0
COc1ccccc1CCNC1C2CC3CC(C2)CC1C3 (stereo not drawn)	0	0	31.6	0	0	0
CCOC(=O)[C@]12Cc3cc(OC)ccc3[C@H]1N(C1CCCCC1)C(=O)c1cc(OC)ccc12	0	0	0	0	0	0
O=[N+]([O-])NC1=NCN(Cc2ccco2)CN1Cc1ccco1	0	0	0	0	19	0
O=P1(Nc2cccnc2)COc2ccccc2OC1	0	0	0	0	0	0
COC(=O)C1=C(c2ccccc2OCc2ccccc2)C[C@@H]2CC[C@H]1N2C(=O)NCc1cccc(C(F)(F)F)c1	0	0	0	0	0	0
CN1CCN(c2ccc([N+](=O)[O-])c(Sc3ccccn3)c2)CC1	0	0	0	0	28.3	0
CCCOc1ccccc1OCC(=O)N1CCN(CC(=O)N2CCOCC2)CC1	0	0	0	0	0	0
C[C@H]1CN([C@@H](C)CO)C(=O)CCCn2nncc2CO[C@@H]1CN(C)C(=O)Oc1ccccc1	0	0	0	0	0	0
CN1C[C@H](CO)C=C2c3cccc4[nH]cc(c34)C[C@H]21	0	0	0	0	0	0
CN1CCC(OC(=O)C2c3ccccc3Oc3ccccc32)CC1	98.8	0	98.8	0	0	0
CN(C)CCSC1c2ccccc2CSc2ccccc21 (stereo not drawn)	98.9	0	98.3	0	0	0
CN1CN=C(N[N+](=O)[O-])N(Cc2ccco2)C1	0	0	0	0	0	0
CC1=C[C@@H]2c3cccc4[nH]cc(c34)C[C@H]2N(C)C1	0	0	56.9	0	0	0
ClC1C(Cl)C(Cl)C(Cl)C(Cl)C1Cl (stereo not drawn)	35.0!	83.6!	0	0	0	0
O=NN(CCF)C(=O)NC1CCC(=O)NC1=O (stereo not drawn)	0	0	0	0	0	0
SMILES	M5 antag	CHRM5 agonist	M4 antag	M4 PAM	M5 PAM	CHRM4 agonist
O=c1[nH]c(=S)n(-c2ccccc2Cl)c(O)c1C=NCCN1CCNCC1	0	0	0	0	0	0
CCCCCCn1c(=O)c(C(=O)Nc2ncccc2C)c(O)c2ccccc21	0	0	0	0	0	0
O=[N+]([O-])c1cc(Cl)c(O)c(-[n+]2c(-c3ccccc3)cc(-c3ccccc3)cc2-c2ccccc2)c1	0	0	0	0	0	0
C[N+]1(C)C2CC[C@H]1CC(OC(=O)C(CO)c1ccccc1)C2 (stereo partly drawn)	98.8	0	99.2	0	0	0
O=C(c1csc2c1CCCCC2)N1CCC2(CC1)OCCO2	0	0	0	0	0	0
COC(=O)C1=C(c2cccc(OCc3ccccc3)c2)C[C@@H]2CC[C@H]1N2C(=O)NCCc1ccc(F)cc1	0	0	39.8	0	0	0
O=C(Nc1ccc(Cl)cc1)OC1CN2CCC1CC2 (stereo not drawn)	31	0	0	0	0	0
CC1(C)OC(c2ccccc2)=C/C(=C/C=C2C(=O)NC(=O)NC2=O)O1	0	75.1	0	0	0	0
CC(C)(O)/C=C/C(=O)C(C)(O)C1C(O)CC2(C)C3CC=C4C(C=C(O)C(=O)C4(C)C)C3(C)C(=O)CC12C (stereo not drawn)	0	0	0	0	19.4	0
O=C1CC(N2CCC(n3c(=O)[nH]c4ccccc43)CC2)C(=O)N1Cc1ccccc1 (stereo not drawn)	0	0	0	0	0	0
CCC1CCCCN1CC(=O)c1ccc(OC(F)F)cc1 (stereo not drawn)	0	0	0	0	0	0
C[N+]1(C)C2CC(OC(=O)[C@H](CO)c3ccccc3)CC1C1OC12 (stereo partly drawn)	98.6	0	-	-	0	-
O=c1[nH]c(=S)[nH]c(O)c1N=Nc1ccc(S(=O)(=O)N2CCc3ccccc32)cc1	0	0	0	0	0	0
O=C(CF)NC(NC(=S)Nc1ccccc1O)C(Cl)(Cl)Cl (stereo not drawn)	0	0	0	20.1	0	0
Cc1ccc(C(=O)N/C(=C\Cl)P(=O)(c2ccccc2)c2ccccc2)cc1	0	0	0	0	0	0
COc1ccc(CN2Cc3cc(-c4ccc(OC)cc4)ccc3-n3nncc3C2)cc1	0	0	0	0	0	0
C[N+]1(C)C2CCC1CC(OC(=O)c1c[nH]c3ccccc13)C2 (stereo not drawn)	0	0	0	0	0	0
O=c1cc(C(F)(F)F)c2cc3c4c(c2o1)CCCN4CCC3	52	71	45	0	0	86
Clc1ccc(C(OCCN2CCCCC2)c2ccccc2)cc1 (stereo not drawn)	57.0	0	38.4	0	0	0
COc1nc(C)nc(NC(=O)NS(=O)(=O)c2ccccc2Cl)n1	0	0	0	0	0	0
COP(=O)(OC)C1(O)C(=O)Nc2ccc(Br)cc21 (stereo not drawn)	0	0	0	23	0	0
COC(=O)C1=C(c2ccc(F)cc2OCc2ccccc2)C[C@@H]2CC[C@H]1N2C(=O)N1CCC(C)CC1	0	0	38.0	0	0	0
CCC[N+]12CCC(CC1)C(=C(c1ccccc1)c1ccccc1)C2	93.7	0	57.0	0	0	0
CC1=CC(=O)C2=C(C)C[C@H](O)[C@@H]3[C@H](OC(=O)[C@H]3C)[C@@H]12	0	0	0	0	0	0
